This note sets out measurements from ChEMBL document CHEMBL1132979, “5-HT reuptake inhibitors with 5-HT(1B/1D) antagonistic activity: a new approach toward efficient antidepressants” (J Med Chem, 2000).

The species named for experiment [1] is Rattus norvegicus. Kind of experiment: [3H]5-HT reuptake inhibition in Rat brain synaptosomes. It is filed as functional.
The target in experiment [2] is 5-hydroxytryptamine receptor 1B (Rattus norvegicus, UniProt P28564). Nature of the experiment: Binding affinity towards 5-hydroxytryptamine 1B receptor in rat frontal cortex using [125I]iodocyanopindolol as radio-ligand. Format: tissue-based.
Chain of 5-hydroxytryptamine receptor 1B (P28564 whole entry): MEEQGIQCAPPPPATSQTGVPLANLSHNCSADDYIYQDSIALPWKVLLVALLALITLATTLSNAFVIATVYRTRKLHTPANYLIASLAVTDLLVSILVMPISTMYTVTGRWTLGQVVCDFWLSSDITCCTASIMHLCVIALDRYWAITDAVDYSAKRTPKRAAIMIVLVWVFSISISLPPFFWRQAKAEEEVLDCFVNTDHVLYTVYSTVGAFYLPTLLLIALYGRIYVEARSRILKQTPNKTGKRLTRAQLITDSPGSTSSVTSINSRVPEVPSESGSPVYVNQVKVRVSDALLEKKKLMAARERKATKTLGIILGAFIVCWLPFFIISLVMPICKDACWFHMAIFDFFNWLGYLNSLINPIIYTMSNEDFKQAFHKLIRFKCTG
Experiment [3] addresses T1, 5-hydroxytryptamine receptor 1A (Rattus norvegicus, UniProt P19327).
T1 sequence (P19327 whole entry): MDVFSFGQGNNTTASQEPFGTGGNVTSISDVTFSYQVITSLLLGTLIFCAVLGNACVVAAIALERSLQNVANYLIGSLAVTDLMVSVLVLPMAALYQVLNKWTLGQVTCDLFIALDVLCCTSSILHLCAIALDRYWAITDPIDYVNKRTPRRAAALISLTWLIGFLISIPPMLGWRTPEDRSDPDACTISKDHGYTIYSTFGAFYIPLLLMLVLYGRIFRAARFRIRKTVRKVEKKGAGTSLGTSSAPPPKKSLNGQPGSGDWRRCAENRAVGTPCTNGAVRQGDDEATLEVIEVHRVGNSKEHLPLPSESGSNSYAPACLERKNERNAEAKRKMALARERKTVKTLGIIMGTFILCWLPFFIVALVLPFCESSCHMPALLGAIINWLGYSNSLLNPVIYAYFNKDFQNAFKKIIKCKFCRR
Nature of the experiment: Binding affinity towards 5-hydroxytryptamine 1A receptor in rat hippocampus using [3H]8-OH-DPAT as radio-ligand.

The species named for experiment [4] is Oryctolagus cuniculus. Kind of experiment: Inhibition of the contractile responses elicited by sumatriptan in rabbit saphenous vein (RSV). Format: functional. The conditions noted are these: read-out: pA2 (converted). The method, boiled down: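 Isolated rabbit saphenous vein segments held in organ baths. Each segment received two sumatriptan concentration-response curves, the second after 60 min incubation with antagonist or control vehicle. Apparent pA2 was calculated from a single antagonist concentration in at least 3 preparations.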

The species named for experiment [5] is Cavia porcellus. Nature of the experiment: Sumatriptan induced inhibition of potassium evoked [3H]5-HT release from guinea pig cortex slices. Format: functional. The method, boiled down:
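Cortex slices from male Dunkin-Hartley guinea pigs were loaded with [3H]5-HT for 30 min, then given potassium stimulation. Sumatriptan 3 µM alone (control), or with test compound at 30 nM, 300 nM or 3 µM, was superfused before and during S2. Basal-subtracted S2/S1 ratio is expressed as % of the sumatriptan-only ratio. Mean (±SEM) of 3-4 determinations.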

`COc1ccc(NC(=O)NCCc2c[nH]c3ccc(O)cc23)cc1N1CCN(C)CC1`: the 50% inhibitory concentration (IC50) in experiment [1] amounted to 314 nM; in experiment [2], 467 nM; in experiment [3] it was 57 nM.
Turning to `NC(=O)c1ccc2[nH]cc(C3CCNCC3)c2c1`, the IC50 in experiment [1] was over 100 nM.
In experiment [1], `NCCN1CCC(c2c[nH]c3cc(F)ccc23)CC1` returned an IC50 of 11 nM. That is a double-digit nanomolar value.
On the same count and under the same terms, the figure for `Fc1ccc2[nH]cc(CCCCN3CCNCC3)c2c1` is 0.15 nM.
With `COc1ccc(NC(=O)N2CCc3[nH]c4ccc(F)cc4c3C2)cc1N1CCN(C)CC1`, the IC50 in experiment [1] is 469 nM; in experiment [2], 567 nM; in experiment [3] it was over 800 nM.
Take `COc1ccc(NC(=O)N2CCN(CCCCc3c[nH]c4ccc(F)cc34)CC2)cc1N1CCN(C)CC1`: the Kb in experiment [4] is 20 nM. Moreover, the IC50 came out at 0.7 nM in experiment [1], 77 nM in experiment [2] and 50 nM in experiment [3]. In experiment [5], this molecule came in with a Release of 120%.
In the same order, the values of `COc1ccc(NC(=O)N2CCC(c3c[nH]c4ccccc34)CC2)cc1N1CCN(C)CC1` are 20 nM, 200 nM, 50 nM, 400 nM and 127%.
Regarding `CN1CCC2(CC1)COc1ccc(NC(=O)NCCN3CCC(c4c[nH]c5cc(F)ccc45)CC3)cc12`, the figures for the IC50 in experiment [1], in experiment [2] and in experiment [3] were 2.2 nM, 300 nM and 700 nM, respectively.
For the molecule `Cc1nc(-c2ccc(-c3ccc(C(=O)Nc4ccc5c(c4)C4(CCN(C)CC4)CO5)cc3)c(C)c2)no1`, the IC50 in experiment [1] was over 1000 nM; in experiment [2], 2.1 nM. The molecule further showed a Release in experiment [5] of 134%.
Turning to `Fc1ccc2[nH]c3c(c2c1)CNCC3`, the IC50 in experiment [1] is over 100 nM.
On to `COc1ccc(NC(=O)N2CCC(c3c[nH]c4cccc(F)c34)CC2)cc1N1CCN(C)CC1`, for which, in experiment [4], the Kb is 2 nM. Moreover, the IC50 in experiment [1] came out at 65 nM; in experiment [2], 50 nM; in experiment [3], 300 nM. This molecule also had a Release in experiment [5] of 145%.
Consider `COc1ccc(NC(=O)NCCN2CCC(c3c[nH]c4cc(F)ccc34)CC2)cc1N1CCN(C)CC1`, for which the values for the IC50 in experiment [1], in experiment [2] and in experiment [3] were 1.9 nM, 223 nM and 160 nM, respectively.
In the case of `c1ccc2c(C3CCNCC3)c[nH]c2c1`, in experiment [1], half-maximal inhibition (IC50) required 60 nM. This lies in the double-digit nanomolar range.
`COc1ccc(NC(=O)NCCc2c[nH]c3ccc(F)cc23)cc1N1CCN(C)CC1`: in experiment [4], the Kb is 20 nM. Further, the IC50 in experiment [1] came out at 387 nM; in experiment [2] it was 63 nM; in experiment [3], 27 nM. For the same molecule, in experiment [5], the Release turned out to be 134%.
As to `COc1ccc(NC(=O)N2CCC(c3c[nH]c4ccc(F)cc34)CC2)cc1N1CCN(C)CC1`, in experiment [4], the Kb was 15.8 nM. The IC50 in experiment [1] was 21 nM; in experiment [2], 85 nM; in experiment [3] it was 367 nM. Also, in experiment [5], the Release is given as 151%.
Turning to `COc1ccc(N)cc1N1CCN(C)CC1`, the IC50 in experiment [1] was over 1000 nM.
On to `COc1ccc(NC(=O)N2CCC(c3c[nH]c4ccc(C(N)=O)cc34)CC2)cc1N1CCN(C)CC1`, for which, in experiment [4], the Kb was 15.8 nM. Further, the IC50 was determined as 472 nM in experiment [1], 113 nM in experiment [2] and 17 nM in experiment [3]. In experiment [5], this molecule displayed a Release of 217%.
For the molecule `CN1CCC2(CC1)COc1ccc(N)cc12`, in experiment [1], the IC50 is over 1000 nM.
As to `NCCc1c[nH]c2ccc(F)cc12`, the midpoint of inhibition in experiment [1], the IC50, lay at 130 nM. This lies in the sub-micromolar range.
Take `Fc1ccc2[nH]cc(C3CCNCC3)c2c1`: the IC50 in experiment [1] turned out to be 55 nM.
Still for that read-out and setting: the figure for `Fc1ccc2[nH]cc(C3CCNC3)c2c1` (stereo not drawn) is 45 nM.
As to `CN1CCC2(CC1)COc1ccc(NC(=O)N3CCC(c4c[nH]c5ccc(F)cc45)CC3)cc12`, the Kb in experiment [4] was 50.1 nM. For the same molecule, the IC50 in experiment [1] is 0.2 nM; in experiment [2], 23 nM; in experiment [3] it was over 200 nM. In addition, the Release in experiment [5] is listed as 125%.
Molecule `COc1ccc(N)cc1OCCN(C)C` displayed an IC50 in experiment [1] of over 1000 nM.
On the same count and under the same terms, the figure for `Fc1cccc2[nH]cc(C3CCNCC3)c12` is 60 nM.
In the case of `COc1ccc(NC(=O)N2CCC(c3c[nH]c4cc(F)ccc34)CC2)cc1N1CCN(C)CC1`, the Kb in experiment [4] was 25.1 nM. For the same molecule, the IC50 worked out at 49 nM in experiment [1], 80 nM in experiment [2] and 667 nM in experiment [3]. In experiment [5], this molecule showed a Release of 169%.
On to `COc1ccc(NC(=O)NCCN2CCC(c3c[nH]c4cc(F)ccc34)CC2)cc1OCCN(C)C`, for which the results for the IC50 in experiment [1], in experiment [2] and in experiment [3] were 1.2 nM, 133 nM and 233 nM, respectively.
In the case of `COc1ccc(NC(=O)N2CCC(c3c[nH]c4ccc(F)cc34)C2)cc1N1CCN(C)CC1` (stereo not drawn), the IC50 in experiment [1] was determined as 106 nM; in experiment [2], 233 nM; in experiment [3], 100 nM.
In the case of `COc1ccc(NC(=O)N2CCC(CCc3c[nH]c4ccccc34)CC2)cc1N1CCN(C)CC1`, the Kb in experiment [4] was 20 nM. The IC50 in experiment [1] is 10 nM; in experiment [2], 120 nM; in experiment [3], over 300 nM. Also, the Release in experiment [5] worked out at 121%.
For `Fc1ccc2c(C3CCNCC3)c[nH]c2c1`, it took 20 nM to reach half-maximal inhibition in experiment [1] (IC50). This counts as double-digit nanomolar.
`COc1ccc(NC(=O)N2CCC(c3c[nH]c4ccc(F)cc34)CC2)cc1OCCN(C)C`: the IC50 in experiment [1] is 4 nM; in experiment [2], 633 nM; in experiment [3], over 500 nM.
In experiment [1], `N#Cc1ccc2[nH]cc(C3CCNCC3)c2c1` gave an IC50 of 58 nM.
Take `COc1ccc(NC(=O)N2CCC(c3c[nH]c4ccc(C#N)cc34)CC2)cc1N1CCN(C)CC1`: in experiment [4], the Kb is 10 nM. For the same molecule, the values for the IC50 in experiment [1], in experiment [2] and in experiment [3] were 1.9 nM, 267 nM and 233 nM, respectively. The same molecule displayed a Release in experiment [5] of 167%.
Regarding `COc1ccc(NC(=O)c2ccc(-c3ccc(-c4noc(C)n4)cc3C)cc2)cc1N1CCN(C)CC1` [GR-127935], the Kb in experiment [4] is 0.398 nM. The concentration for half-maximal inhibition (IC50) in experiment [1] was determined as 1000 nM; in experiment [3] it was 360 nM. In experiment [5], the Release stood at 114%.
In turn, `c1ccc2c(CCC3CCNCC3)c[nH]c2c1` [INDALPINE] gave an IC50 in experiment [1] of 1 nM.

What is called IC50 is the point on the concentration scale where inhibition reaches its midpoint. Read a low IC50 as inhibition by little substance.
